Activity calls are given as the source filed them. The calls are words filed in the database; no cut-off is given here.
Legend:
Leucine--tRNA ligase = Leucine--tRNA ligase (Escherichia coli (strain K12), UniProt P07813); experiment: Inhibition of recombinant Escherichia coli LeuRS assessed as inhibition of 14C-radiolabelled leucine transfer to tRNA leucine preincubated for 10 mins followed by addition of ATP and measured after 4 mins by Scintillation counting method; settings: read-out: Ki(app)
Staphylococcus aureus [1] = experiment: Antibacterial activity against Staphylococcus aureus ATCC6538 at 64 uM measured after 17 hrs by resazurin based flourimetric assay; assay type: functional, organism-based
Procedure, shortened: (§1)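 Bacteria grown in Mueller Hinton broth at 37 °C, inoculum 5×10^3 CFU/ml. […] After 17 h, resazurin was added for 1/2 h and fluorescence read (ex 550/em 590 nm). Results are % growth reduction versus untreated and medium-only wells.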

[2] = tested on: Mycobacterium tuberculosis; experiment: Antibacterial activity against Mycobacterium tuberculosis H37Ra […] assessed as inhibition of bacterial growth at 128 uM measured after 17 hrs by resazurin based flourimetric assay; assay type: functional
Procedure, shortened: (§2)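 M. tuberculosis H37Ra cultured in 7H9 + 10% OADC at 37 °C. Compounds serially pre-diluted 2-fold in DMSO, then diluted in water, final DMSO <1%, top concentration 128 µM. Inoculum 5×10^3 CFU/ml. After 17 h, resazurin added, 1/2 h at 37 °C, fluorescence read (ex 550/em 590 nm). Growth expressed as % reduction versus untreated and medium controls; IC50 derived.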

Escherichia coli [3] = experiment: Antibacterial activity against Escherichia coli ATCC8739 at 64 uM measured after 17 hrs by resazurin based flourimetric assay; assay type: functional, organism-based; procedure, shortened: as §1
Candida albicans = experiment: Antifungal activity against Candida albicans at 64 uM measured after 17 hrs by resazurin based flourimetric assay; assay type: functional, organism-based
Procedure, shortened: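 Compounds were 4-fold serially diluted in RPMI with 1% DMSO background, from 64.0 µM down to 3.9×10^-3 µM. Miconazole 0.25 µM served as positive control.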

[4] = tested on: Mycobacterium tuberculosis; experiment: Antibacterial activity against Mycobacterium tuberculosis H37Ra […] assessed as inhibition of bacterial growth measured after 17 hrs by resazurin based flourimetric assay; assay type: functional, organism-based; procedure, shortened: as §2
Escherichia coli [5] = experiment: Antibacterial activity against Escherichia coli ATCC8739 assessed as inhibition of bacterial growth measured after 17 hrs by resazurin based flourimetric assay; assay type: functional, organism-based; settings: ATCC8739, ATCC 8739, 17 h; procedure, shortened: as §1
Staphylococcus aureus [6] = experiment: Antibacterial activity against Staphylococcus aureus ATCC6538 assessed as inhibition of bacterial growth measured after 17 hrs by resazurin based flourimetric assay; assay type: functional, organism-based; settings: ATCC6538, 17 h; procedure, shortened: as §1

Leucine--tRNA ligase, sequence (P07813 whole entry): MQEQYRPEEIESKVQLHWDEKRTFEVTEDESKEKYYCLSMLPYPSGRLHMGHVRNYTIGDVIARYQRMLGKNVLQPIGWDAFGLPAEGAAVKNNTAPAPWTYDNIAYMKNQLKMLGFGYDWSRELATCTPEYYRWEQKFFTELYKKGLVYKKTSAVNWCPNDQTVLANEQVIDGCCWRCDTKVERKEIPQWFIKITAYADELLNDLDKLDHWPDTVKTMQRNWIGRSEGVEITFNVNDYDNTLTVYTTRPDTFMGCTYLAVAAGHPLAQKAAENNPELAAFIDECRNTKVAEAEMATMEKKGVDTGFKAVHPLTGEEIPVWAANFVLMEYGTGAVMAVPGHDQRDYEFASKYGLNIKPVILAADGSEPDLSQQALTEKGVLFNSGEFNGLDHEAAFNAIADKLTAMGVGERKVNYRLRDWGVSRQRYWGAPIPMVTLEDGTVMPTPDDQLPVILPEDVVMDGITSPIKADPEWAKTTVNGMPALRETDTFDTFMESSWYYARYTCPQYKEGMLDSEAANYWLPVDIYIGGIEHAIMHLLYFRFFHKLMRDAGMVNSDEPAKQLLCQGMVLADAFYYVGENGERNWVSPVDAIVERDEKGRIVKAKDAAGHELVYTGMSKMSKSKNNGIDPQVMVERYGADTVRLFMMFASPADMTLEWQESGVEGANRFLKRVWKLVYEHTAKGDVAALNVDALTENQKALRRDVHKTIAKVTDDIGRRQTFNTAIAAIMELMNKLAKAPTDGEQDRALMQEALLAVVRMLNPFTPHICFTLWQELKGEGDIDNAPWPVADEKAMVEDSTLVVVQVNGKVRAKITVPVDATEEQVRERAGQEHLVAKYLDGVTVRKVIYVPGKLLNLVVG

Compound | Ki (Leucine--tRNA ligase) [nM] | Activity (Staphylococcus aureus [1]) | inhibition at 128 µM [2] [%] | Activity (Escherichia coli [3]) | Activity (Candida albicans) | IC50 [4] [nM] | IC50 (Escherichia coli [5]) [nM] | IC50 (Staphylococcus aureus [6]) [nM]
CC(C)C[C@H](N)C(=O)NS(=O)(=O)OC[C@H]1OC[C@@H](CCCn2cc(CNCc3ccccc3)nn2)[C@H](O)[C@@H]1O | 1260 | inactive | 12.1 | inactive | inactive |  |  | 
CC(C)C[C@H](N)C(=O)NS(=O)(=O)OC[C@H]1OC[C@@H](CCCn2cc(-c3ccc(OC(F)(F)F)cc3)nn2)[C@H](O)[C@@H]1O | 17.8 | inactive | 27.8 | inactive | inactive |  |  | 
CCCCCCCCc1cn(CCC[C@@H]2CO[C@H](COS(=O)(=O)NC(=O)[C@@H](N)CC(C)C)[C@@H](O)[C@H]2O)nn1 | 52.4 | inactive | 4.26 | inactive | inactive |  |  | 
CC(C)C[C@H](N)C(=O)NS(=O)(=O)OC[C@H]1OC[C@@H](CCCn2cc(CCc3ccccc3)nn2)[C@H](O)[C@@H]1O | 108 | inactive | 38.2 | inactive | inactive |  |  | 
CC(C)C[C@H](N)C(=O)NS(=O)(=O)OC[C@H]1OC[C@@H](CCCn2cc(CCCCO)nn2)[C@H](O)[C@@H]1O | 388 | inactive | 23.2 | inactive | inactive |  |  | 
CC(C)C[C@H](N)C(=O)NS(=O)(=O)OC[C@H]1OC[C@@H](CCCn2cc(CN)nn2)[C@H](O)[C@@H]1O | 2970 | inactive | 9.44 | inactive | inactive |  |  | 
CCCCCc1ccc(-c2cn(CCC[C@@H]3CO[C@H](COS(=O)(=O)NC(=O)[C@@H](N)CC(C)C)[C@@H](O)[C@H]3O)nn2)cc1 | 5.51 | inactive | 86.1 | inactive | inactive | 24700 |  | 
CC(C)C[C@H](N)C(=O)NS(=O)(=O)OC[C@H]1OC[C@@H](CCCn2cc(-c3cccnc3)nn2)[C@H](O)[C@@H]1O | 31.6 | inactive | 16.9 | inactive | inactive |  |  | 
CC(C)C[C@H](N)C(=O)NS(=O)(=O)OC[C@H]1O[C@@H](CCn2nnc(-c3ccccc3)n2)[C@H](O)[C@@H]1O | 30.9 | inactive | 49.8 | inactive | inactive |  |  | 
CC(C)C[C@H](N)C(=O)NS(=O)(=O)OC[C@H]1OC[C@@H](CCCn2cc(CNC(=O)c3ccccc3)nn2)[C@H](O)[C@@H]1O | 31.3 | inactive |  | inactive | inactive |  |  | 
COc1c(N2C[C@@H]3CCCN[C@@H]3C2)c(F)cc2c(=O)c(C(=O)O)cn(C3CC3)c12 [MOXIFLOXACIN] |  |  |  |  |  | 250 |  | 
C[C@H]1c2cccc(O)c2C(=O)C2=C(O)[C@]3(O)C(=O)C(C(N)=O)=C(O)[C@@H](N(C)C)[C@@H]3[C@@H](O)[C@@H]21 [DOXYCYCLINE] |  |  |  |  |  |  | 730 | 110

From ChEMBL document CHEMBL4818997, “Synthesis and structure-activity studies of novel anhydrohexitol-based Leucyl-tRNA synthetase inhibitors” (Eur J Med Chem, 2021)
